Measured values from ChEMBL document CHEMBL3352348, “Detailed analysis of (-)-palmyrolide a and some synthetic derivatives as voltage-gated sodium channel antagonists” (J Nat Prod, 2014).

Test system: not listed separately
Experiment: (§1) Antagonist activity against Voltage-gated sodium channel in Swiss-Webster mouse primary cerebrocortical neurons assessed as inhibition of veratridine-induced sodium influx by SBFI-AM dye based fluorescence assay
Procedure, shortened: (§2)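 Primary cortical neurons from E17 Swiss-Webster mouse embryos, plated at 1.5 × 10^5 cells/well and used at 7–9 days in vitro. Cells were loaded with 10 μM SBFI-AM plus 0.02% Pluronic F-127 for 1 h at 37 °C in Locke's buffer (pH 7.4), then equilibrated 15 min. Baseline was read for 60 s, then compound and/or veratridine was added. Ex 340/380 nm, em 505 nm, background-corrected 340/380 ratio. IC50 from a three-parameter logistic fit, 4–7 experiments.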

| Structure (SMILES) | IC50 [µM] |
| --- | --- |
| C[C@H]1CCCC(=O)N(C)/C=C/CC[C@H](C)C(=O)O[C@H](C(C)(C)C)C1 | 4 |
| CNC(=O)CCC[C@@H](C)C[C@@H](OC(=O)[C@@H](C)CCCCO)C(C)(C)C | > 10 |
| C[C@@H]1CCCC(=O)N(C)CCCC[C@@H](C)C(=O)O[C@@H](C(C)(C)C)C1 | 3 |
| CNC(=O)CCC[C@@H](C)C[C@@H](OC(=O)[C@H](C)CCCC(=O)O)C(C)(C)C | > 10 |
| CNC(=O)CCC[C@@H](C)C[C@@H](OC(=O)[C@H](C)CCCCO)C(C)(C)C | > 10 |
| C[C@H]1CCCC(=O)N(C)/C=C/CC[C@@H](C)C(=O)O[C@H](C(C)(C)C)C1 | > 10 |
| C[C@@H]1CCCC(=O)N(C)CCCC[C@H](C)C(=O)O[C@@H](C(C)(C)C)C1 | 4.5 |
| C[C@@H]1CCCC(=O)N(C)/C=C/CC[C@@H](C)C(=O)O[C@@H](C(C)(C)C)C1 | 2.1 |
| C[C@@H]1CCCC(=O)N(C)/C=C/CC[C@@H](C)C(=O)O[C@H](C(C)(C)C)C1 | 19.1 |
| C[C@@H]1CCCC(=O)N(C)/C=C/CC[C@H](C)C(=O)O[C@@H](C(C)(C)C)C1 | > 10 |
| C[C@H](CCCC(N)=O)C[C@@H](OC(=O)[C@H](C)CC/C=C/I)C(C)(C)C | > 10 |
| C[C@@H]1CCCC(=O)N(C)/C=C/CC[C@H](C)C(=O)O[C@H](C(C)(C)C)C1 | 21 |

Organism: Mus musculus
Experiment: as §1
Procedure, shortened: as §2

| Structure (SMILES) | inhibition |
| --- | --- |
| C[C@H]1CCCC(=O)N(C)/C=C/CC[C@H](C)C(=O)O[C@H](C(C)(C)C)C1 | Dose-dependent effect |
| C[C@@H]1CCCC(=O)N(C)/C=C/CC[C@@H](C)C(=O)O[C@@H](C(C)(C)C)C1 | Dose-dependent effect |
